Drawing on ChEMBL document CHEMBL2169773, “Modified acidic nonsteroidal anti-inflammatory drugs as dual inhibitors of mPGES-1 and 5-LOX” (J Med Chem, 2012), this text covers IC50, inhibition and Activity for 30 compounds.

The source made the active and inactive calls. The calls are words filed in the database; no cut-off is given here.

Assay [1] concerns the target T1, Polyunsaturated fatty acid 5-lipoxygenase (Homo sapiens, UniProt P09917).
T1 sequence (P09917 whole entry): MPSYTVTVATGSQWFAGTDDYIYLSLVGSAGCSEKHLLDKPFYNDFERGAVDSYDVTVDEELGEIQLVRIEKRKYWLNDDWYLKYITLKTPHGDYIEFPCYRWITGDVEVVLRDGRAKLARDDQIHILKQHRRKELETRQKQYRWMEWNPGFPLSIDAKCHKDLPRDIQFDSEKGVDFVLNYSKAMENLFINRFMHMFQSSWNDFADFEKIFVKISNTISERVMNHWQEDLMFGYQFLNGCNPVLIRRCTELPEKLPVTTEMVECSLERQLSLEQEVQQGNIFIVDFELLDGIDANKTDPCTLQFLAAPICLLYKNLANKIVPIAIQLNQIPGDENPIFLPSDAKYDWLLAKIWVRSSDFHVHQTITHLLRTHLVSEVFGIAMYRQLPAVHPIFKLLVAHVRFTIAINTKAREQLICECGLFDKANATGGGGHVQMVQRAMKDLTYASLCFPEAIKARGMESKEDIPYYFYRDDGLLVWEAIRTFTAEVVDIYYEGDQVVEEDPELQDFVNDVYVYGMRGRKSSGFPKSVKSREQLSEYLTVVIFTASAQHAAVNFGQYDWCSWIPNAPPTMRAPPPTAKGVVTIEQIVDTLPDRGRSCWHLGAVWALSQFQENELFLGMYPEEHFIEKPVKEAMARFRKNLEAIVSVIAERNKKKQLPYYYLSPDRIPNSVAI
The assay is described as follows: Inhibition of 5-lipoxygenase in A23187-stimulated human neutrophils assessed as inhibition of enzyme product formation by RP-HPLC analysis. The method in brief:
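Whole-cell assay in human neutrophils stimulated with A23187 plus 20 μM exogenous arachidonic acid as substrate; BWA4C as reference inhibitor. IC50 calculated for selected compounds; mean with SE, n = 3−5.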

Assay [2] concerns the target T2, Prostaglandin G/H synthase 1 (Ovis aries) (UniProt P05979).
T2 sequence (whole entry): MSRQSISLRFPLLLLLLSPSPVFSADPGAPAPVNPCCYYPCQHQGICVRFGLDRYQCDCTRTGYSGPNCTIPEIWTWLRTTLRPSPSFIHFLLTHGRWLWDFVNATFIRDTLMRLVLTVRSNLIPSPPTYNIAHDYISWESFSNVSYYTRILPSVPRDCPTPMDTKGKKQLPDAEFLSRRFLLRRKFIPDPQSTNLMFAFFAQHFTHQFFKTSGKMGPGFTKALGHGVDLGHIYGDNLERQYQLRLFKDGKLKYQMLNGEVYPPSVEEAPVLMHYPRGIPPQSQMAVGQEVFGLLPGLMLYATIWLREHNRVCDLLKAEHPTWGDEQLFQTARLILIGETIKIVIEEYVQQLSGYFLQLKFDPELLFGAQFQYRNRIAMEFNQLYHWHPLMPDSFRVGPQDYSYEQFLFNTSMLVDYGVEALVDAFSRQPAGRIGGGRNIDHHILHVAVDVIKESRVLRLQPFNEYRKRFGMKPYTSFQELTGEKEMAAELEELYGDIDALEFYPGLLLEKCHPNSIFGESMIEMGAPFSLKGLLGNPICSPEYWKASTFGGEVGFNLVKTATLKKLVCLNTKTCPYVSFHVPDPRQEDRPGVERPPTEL
Nature of the assay: Inhibition of ovine COX1 assessed as inhibition of 12-HHT formation preincubated at 10 uM for 5 mins before arachidonic acid addition by HPLC analysis.

For the next assay, the target named is T3, Prostaglandin E synthase (Homo sapiens, UniProt O14684).
T3 sequence (O14684 whole entry): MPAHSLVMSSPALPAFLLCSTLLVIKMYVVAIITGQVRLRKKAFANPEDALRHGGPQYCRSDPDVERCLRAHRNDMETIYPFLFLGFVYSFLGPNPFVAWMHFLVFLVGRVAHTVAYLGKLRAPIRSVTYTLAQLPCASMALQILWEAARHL
Nature of the assay: Inhibition of mPGES-1 in human IL-1beta-stimulated A549 cell microsomes assessed as inhibition of PGE2 formation from PGH2 after 15 mins by RP-HPLC analysis. On the set-up: species or system Microsome.

The target of assay [3] is T4, Prostaglandin E synthase (Homo sapiens) (UniProt O14684).
T4 sequence (whole entry): T3 sequence (O14684 whole entry)
Nature of the assay: Inhibition of mPGES-1 in human IL-1beta-stimulated A549 cell microsomes assessed as remaining activity measuring PGE2 formation from PGH2 at 10 uM after 15 mins by RP-HPLC analysis. The note with it: Microsome. The method in brief:
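Cell-free assay with microsomes from human A549 cells; PGE2 generation from 20 μM PGH2 substrate; compounds tested at 10 μM. Result given as % PGE2 formation remaining versus vehicle control; MK-886 reference; mean with SE, n = 3−5.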

For assay [4], the target named is T5, Polyunsaturated fatty acid 5-lipoxygenase (Homo sapiens) (UniProt P09917).
T5 sequence (whole entry): T1 sequence (P09917 whole entry)
The assay is described as follows: Inhibition of 5-lipoxygenase in A23187-stimulated human neutrophils assessed as remaining activity measuring enzyme product formation at 10 uM by RP-HPLC analysis relative to vehicle-treated control. The method in brief: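 Human neutrophils (whole cells) stimulated with A23187 and 20 μM exogenous arachidonic acid; test compounds at 10 μM. Activity expressed as % remaining versus vehicle control; BWA4C as reference inhibitor; mean with SE, n = 3−5.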

Assay [5] concerns the target T2, Prostaglandin G/H synthase 1 (Ovis aries). Nature of the assay: Inhibition of ovine COX1 assessed as inhibition of 12-HHT formation measuring remaining activity preincubated at 10 uM for 5 mins before arachidonic acid addition by HPLC analysis. The method in brief: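 Isolated ovine COX-1 in a cell-free assay, 5 μM arachidonic acid as substrate; compounds at fixed 10 μM. 12-HHT formation expressed as % activity versus vehicle control; mean with SE, n = 3.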

Broadly, the IC50 is the concentration that inhibits the measured activity by half.

Consider `Cc1ccc(S(=O)(=O)NC(=O)Cc2c(C)n(Cc3ccc(Cl)cc3)c3ccc(Br)cc23)cc1`, for which the IC50 in assay [1] (read-out: IC50) came out at 1.7 µM; on Prostaglandin E synthase (read-out: IC50) it was 1.75 µM. The inhibition entry in assay [2] was “inactive”.
The corresponding values for `O=C(Cc1cn(-c2ccccc2)nc1-c1ccc(Cl)cc1)NS(=O)(=O)c1ccccc1` are 6.8 µM, 5.9 µM and “inactive”.
In the case of `COc1ccc2cc(C(C)C(=O)NS(C)(=O)=O)ccc2c1` (stereo not drawn), in assay [3], the Activity was 92.5%. The IC50 result in assay [1] is on record as “Not Active”. Moreover, the inhibition result in assay [2] is “inactive”.
For `COc1ccc2c(c1)c(CC(=O)NS(C)(=O)=O)c(C)n2C(=O)c1ccc(Cl)cc1`, the Activity was 64.9% in assay [4] and 73.6% in assay [3]. Further, the inhibition entry in assay [2] is “inactive”.
As for `O=C(O)Cc1cn(-c2ccccc2)nc1-c1ccc(C#Cc2ccc(Cl)cc2)cc1`, the figures for the IC50 (in assay [1] (read-out: IC50); on Prostaglandin E synthase (read-out: IC50)) were 3.7 µM and 0.16 µM, respectively. Further, in assay [5], the Activity came out at 77.8%. Moreover, the inhibition entry in assay [2] is “inactive”.
Consider `Cc1ccc(S(=O)(=O)NC(=O)Cc2cn(-c3ccccc3)nc2-c2ccc(-c3ccccc3)cc2)cc1`, for which the IC50 in assay [1] (read-out: IC50) was 3.5 µM; at Prostaglandin E synthase (read-out: IC50), 1.7 µM. Moreover, the Activity in assay [5] worked out at 99.1%. The inhibition entry in assay [2] was “inactive”.
For the compound `O=C(O)Cc1cn(-c2ccccc2)nc1-c1ccc(C#Cc2cccc(Cl)c2)cc1`, the values for the IC50 (in assay [1] (read-out: IC50); on Prostaglandin E synthase (read-out: IC50)) were 3.9 µM and 0.18 µM, respectively. The inhibition entry in assay [2] is “inactive”.
Take `CC(C(=O)NS(C)(=O)=O)c1cccc(C(=O)c2ccccc2)c1` (stereo not drawn): the results for the Activity in assay [4] and in assay [3] were 90.7% and 78.6%, respectively. For the same compound, the inhibition result in assay [2] is “inactive”.
As for `CC(C(=O)O)c1cccc(C(=O)c2ccccc2)c1` (stereo not drawn) [KETOPROFEN], the IC50 entry in assay [1] is reported as “Not Active”.
For `COc1ccc2c(c1)c(CC(=O)NS(=O)(=O)c1ccc(C)cc1)c(C)n2C(=O)c1ccc(Cl)cc1`, the IC50 in assay [1] (read-out: IC50) came to 2.9 µM; at Prostaglandin E synthase (read-out: IC50), 6.4 µM. Besides, in assay [5], the Activity stood at 89.4%. The inhibition entry in assay [2] was “inactive”.
Turning to `O=C(O)Cc1cn(-c2ccccc2)nc1-c1ccc(Cl)cc1` [LONAZOLAC CALCIUM], in assay [4], the Activity was 59.7%. Further, the half-inhibitory concentration (IC50) on Prostaglandin E synthase (read-out: IC50) worked out at 45 µM.
As for `Cc1ccc(S(=O)(=O)NC(=O)Cc2cn(-c3ccccc3)nc2-c2ccc(Cl)cc2)cc1`, the figures for the IC50 (in assay [1] (read-out: IC50); on Prostaglandin E synthase (read-out: IC50)) were 2.5 µM and 3.4 µM, respectively. The inhibition entry in assay [2] was “inactive”.
Consider `Cc1ccc(S(=O)(=O)NC(=O)C(C)c2cccc(C(=O)c3ccccc3)c2)cc1` (stereo not drawn), for which the Activity in assay [4] amounted to 78.9%; in assay [3], 76.3%. Moreover, the inhibition result in assay [2] is “inactive”.
On to `COc1ccc2c(c1)c(C(=O)NCc1ccc(S(C)(=O)=O)cc1)c(C)n2C(=O)c1ccc(Cl)cc1`, for which, in assay [3], the Activity worked out at 68.7%. The inhibition entry in assay [2] was “inactive”.
Regarding `Cc1c(CC(=O)NS(=O)(=O)c2ccc(Cl)cc2)c2cc(C#Cc3ccccc3)ccc2n1Cc1ccc(Cl)cc1`, the IC50 is 2 µM in assay [1] (read-out: IC50) and 1.8 µM at Prostaglandin E synthase (read-out: IC50). Also, in assay [2], the inhibition entry was “inactive”.
`COc1ccc2cc(C(C)C(=O)NS(=O)(=O)c3ccc(C)cc3)ccc2c1` (stereo not drawn): in assay [3], the Activity came to 72.8%. In assay [1], the IC50 entry was “Not Active”. Besides, the inhibition result in assay [2] is “inactive”.
Turning to `O=C(Cc1cn(-c2ccccc2)nc1-c1ccc(Cl)cc1)NS(=O)(=O)c1ccc(Cl)cc1`, the IC50 in assay [1] (read-out: IC50) was determined as 2.9 µM; on Prostaglandin E synthase (read-out: IC50) it was 2.3 µM. In assay [2], the inhibition entry was “inactive”.
For the compound `CC(C)Cc1ccc(C(C)C(=O)O)cc1` (stereo not drawn) [IBUPROFEN], the Activity in assay [3] stood at 81.2%. For the same compound, the IC50 result in assay [1] is “Not Active”.
Take `O=C(O)Cc1cn(-c2ccccc2)nc1-c1ccc(C#Cc2ccccc2)cc1`: the IC50 in assay [1] (read-out: IC50) came out at 5 µM; at Prostaglandin E synthase (read-out: IC50) it was 0.4 µM. The inhibition result in assay [2] is “inactive”.
With `O=C(Cc1cn(-c2ccccc2)nc1-c1ccc(C#Cc2ccc(Cl)cc2)cc1)NS(=O)(=O)c1ccc(Cl)cc1`, the results for the IC50 (in assay [1] (read-out: IC50); at Prostaglandin E synthase (read-out: IC50)) were 4.7 µM and 0.35 µM, respectively. Also, in assay [5], the Activity turned out to be 70.1%. In addition, in assay [2], the inhibition result is “inactive”.
For `CCOC(=O)Cc1c(C)n(Cc2ccc(Cl)cc2)c2ccc(C#Cc3ccccc3)cc12`, in assay [3], the Activity was determined as 86.1%. Further, in assay [2], the inhibition entry was “inactive”.
As to `O=C(Cc1cn(-c2ccccc2)nc1-c1ccc(C#Cc2cccc(Cl)c2)cc1)NS(=O)(=O)c1ccc(Cl)cc1`, the IC50 in assay [1] (read-out: IC50) worked out at 2.3 µM; at Prostaglandin E synthase (read-out: IC50) it was 0.8 µM. Besides, the inhibition entry in assay [2] was “inactive”.
As to `Cc1ccc(S(=O)(=O)NC(=O)C(C)c2ccc(CC(C)C)cc2)cc1` (stereo not drawn), the values for the Activity in assay [4] and in assay [3] were 67.7% and 78.6%, respectively. Moreover, the inhibition entry in assay [2] is “inactive”.
The corresponding values for `CC(C)Cc1ccc(C(C)C(=O)NS(C)(=O)=O)cc1` (stereo not drawn) are 91.2%, 67.9% and “inactive”.
`CS(=O)(=O)NC(=O)Cc1cn(-c2ccccc2)nc1-c1ccc(Cl)cc1`: the Activity in assay [4] is 72.1%; in assay [3], 98%. Also, the inhibition entry in assay [2] is “inactive”.
In the case of `COc1ccc2cc([C@H](C)C(=O)O)ccc2c1` [NAPROXEN], the IC50 entry (in assay [1]; at Prostaglandin E synthase (a549)) was “Not Active” throughout.
Turning to `Cc1c(CC(=O)O)c2cc(C#Cc3ccccc3)ccc2n1Cc1ccc(Cl)cc1`, the IC50 in assay [1] (read-out: IC50) was found to be 0.9 µM; on Prostaglandin E synthase (read-out: IC50), 2.5 µM. Also, the inhibition result in assay [2] was “inactive”.
As for `COc1ccc2c(c1)c(CC(=O)O)c(C)n2C(=O)c1ccc(Cl)cc1` [INDOMETHACIN], the figures for the IC50 entry (in assay [1]; at Prostaglandin E synthase (read-out: IC50)) were “Not Active” and 40.6 µM, respectively. Also, the Activity in assay [5] came to 23.3%.
Consider `O=C(Cc1cn(-c2ccccc2)nc1-c1ccc(C#Cc2ccccc2)cc1)NS(=O)(=O)c1ccc(Cl)cc1`, for which the results for the IC50 (in assay [1] (read-out: IC50); at Prostaglandin E synthase (read-out: IC50)) were 1.6 µM and 0.2 µM, respectively. The inhibition entry in assay [2] is “inactive”.
In the case of `Cc1ccc(S(=O)(=O)NC(=O)Cc2c(C)n(Cc3ccc(Cl)cc3)c3ccc(C#Cc4ccccc4)cc23)cc1`, the IC50 in assay [1] (read-out: IC50) is 1.5 µM; at Prostaglandin E synthase (read-out: IC50), 2.8 µM. The Activity in assay [5] stood at 83.1%. Besides, the inhibition entry in assay [2] was “inactive”.
